Measured values taken from ChEMBL document CHEMBL1139376, “Synthesis and biological activity of human neuropeptide S analogues modified in position 5: identification of potent and pure neuropeptide S receptor antagonists” (J Med Chem, 2009).
The source made the active and inactive calls. The calls are words filed in the database; no cut-off is given here. Where a SMILES comes first, the peptide text is derived from it. [ ]: non-standard residue; d: D form. The star is where a group is joined. Bn = c1ccc(C*)cc1; Acm = CC(=O)NC*; tBu = CC(C)(C)*

Columns and labels:
[1] = target: T1, Neuropeptide S receptor (Mus musculus) (UniProt Q8BZP8); assay: Agonist activity at mouse NPSR expressed in HEK293 cells by calcium mobilization assay relative to basal level; assay type: functional, cell-based
T1 sequence (whole entry): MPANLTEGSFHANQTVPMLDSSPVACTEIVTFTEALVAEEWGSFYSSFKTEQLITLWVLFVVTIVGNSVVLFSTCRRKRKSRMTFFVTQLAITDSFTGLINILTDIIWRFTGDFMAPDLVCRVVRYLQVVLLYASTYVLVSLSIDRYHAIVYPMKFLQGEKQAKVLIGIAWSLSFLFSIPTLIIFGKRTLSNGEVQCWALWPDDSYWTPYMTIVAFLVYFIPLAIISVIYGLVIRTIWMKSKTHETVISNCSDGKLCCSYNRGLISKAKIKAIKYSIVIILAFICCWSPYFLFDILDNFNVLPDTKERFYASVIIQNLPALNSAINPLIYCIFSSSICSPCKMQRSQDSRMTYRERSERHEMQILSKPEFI
Method in brief: (§1)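 HEK293 cells stably expressing mouse NPSR were grown in DMEM with 10% FBS, 2 mM glutamine and hygromycin. They were plated on poly-D-lysine wells and, the next day, loaded for 30 min at 37 °C with 3 μM Fluo-4 AM, 2.5 mM probenecid and 0.01% pluronic acid. Fluorescence was read at about 22 °C in HBSS with 20 mM HEPES, probenecid and 500 μM Brilliant Black. The response was the peak fluorescence change as % of baseline, from at least 4 experiments run in duplicate.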

[2] = target: T2, Neuropeptide S receptor (Mus musculus, UniProt Q8BZP8); assay: Agonist activity at mouse NPSR expressed in HEK293 cells by calcium mobilization assay; assay type: functional, cell-based; method in brief: as §1
T2 sequence (Q8BZP8 whole entry): T1 sequence (whole entry)

[3] = target: T1, Neuropeptide S receptor (Mus musculus); assay: Agonist activity at mouse NPSR expressed in HEK293 cells upto 10 uM by calcium mobilization assay; assay type: functional, cell-based; method in brief: as §1
[4] = test system: Mus musculus; assay: Effect on locomotor activity in […] Swiss mouse assessed as number of rearings dosed at 1 nmol, icv befor 5 mins observed for 60 mins; assay type: functional, organism-based
Method in brief: (§2)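 Male Swiss mice (2 months, 25–30 g) received peptide i.c.v. at 0.01–1 nmole in 2 μl into the left ventricle under light ether anaesthesia, 5 min before testing. Each mouse was used once, in the light phase, with no food during testing. Activity was tracked for 60 min in 40 × 40 cm cages. Video recorded distance and immobility time, and an infrared beam array counted rearings. There were 4 experiments with 4 mice/group.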

[5] = test system: Mus musculus; assay: Effect on locomotor activity in […] Swiss mouse assessed as increase in cumulative distance traveled dosed at 1 nmol, icv before 5 mins observed for 60 mins; assay type: functional, organism-based; method in brief: as §2
[6] = test system: Mus musculus; assay: Effect on locomotor activity in […] Swiss mouse assessed as immobility time at 1 nmol, icv befor 5 mins observed for 60 mins; assay type: functional, organism-based; method in brief: as §2
[7] = test system: Mus musculus; assay: Effect on locomotor activity in […] Swiss mouse assessed as increase in number of rearings dosed at 0.1 nmol, icv before 5 mins observed for 60 mins; assay type: functional, organism-based; method in brief: as §2
[8] = test system: Mus musculus; assay: Effect on locomotor activity in […] Swiss mouse assessed as decrease in immobility time at 0.1 nmol, icv before 5 mins observed for 60 mins
[9] = test system: Mus musculus; assay: Effect on locomotor activity in […] Swiss mouse assessed as increase in cumulative distance traveled dosed at 0.1 nmol, icv before 5 mins observed for 60 mins; assay type: functional, organism-based; method in brief: as §2

H-SFRNWVGTGMKKTSFQRAKS-OH was tested. Which Emax [1] did it give?
The Emax was 30%.

`CSCC[C@H](NC(=O)CNC(=O)[C@@H](NC(=O)CNC(=O)[C@@H](NC(=O)[C@@H](CC(C)C)NC(=O)[C@H](CC(N)=O)NC(=O)[C@H](CCCNC(=N)N)NC(=O)[C@H](Cc1ccccc1)NC(=O)[C@@H](N)CO)C(C)C)[C@@H](C)O)C(=O)N[C@@H](CCCCN)C(=O)N[C@@H](CCCCN)C(=O)N[C@H](C(=O)N[C@@H](CO)C(=O)N[C@@H](Cc1ccccc1)C(=O)N[C@@H](CCC(N)=O)C(=O)N[C@@H](CCCNC(=N)N)C(=O)N[C@@H](C)C(=O)N[C@@H](CCCCN)C(=O)N[C@@H](CO)C(=O)O)[C@@H](C)O` (H-SFRN[dL]VGTGMKKTSFQRAKS-OH) was tested. Which EC50 [2] did it give?
The EC50 was 89.1 nM.

For `CSCC[C@H](NC(=O)CNC(=O)[C@@H](NC(=O)CNC(=O)[C@@H](NC(=O)[C@@H](CSC(C)(C)C)NC(=O)[C@H](CC(N)=O)NC(=O)[C@H](CCCNC(=N)N)NC(=O)[C@H](Cc1ccccc1)NC(=O)[C@@H](N)CO)C(C)C)[C@@H](C)O)C(=O)N[C@@H](CCCCN)C(=O)N[C@@H](CCCCN)C(=O)N[C@H](C(=O)N[C@@H](CO)C(=O)N[C@@H](Cc1ccccc1)C(=O)N[C@@H](CCC(N)=O)C(=O)N[C@@H](CCCNC(=N)N)C(=O)N[C@@H](C)C(=O)N[C@@H](CCCCN)C(=O)N[C@@H](CO)C(=O)O)[C@@H](C)O` (H-SFRN[dC](tBu)VGTGMKKTSFQRAKS-OH), which Activity [3] is on record?
The Activity was “inactive”.

How did the Activity [3] turn out when `CSCC[C@H](NC(=O)CNC(=O)[C@@H](NC(=O)CNC(=O)[C@@H](NC(=O)[C@@H](CCSC)NC(=O)[C@H](CC(N)=O)NC(=O)[C@H](CCCNC(=N)N)NC(=O)[C@H](Cc1ccccc1)NC(=O)[C@@H](N)CO)C(C)C)[C@@H](C)O)C(=O)N[C@@H](CCCCN)C(=O)N[C@@H](CCCCN)C(=O)N[C@H](C(=O)N[C@@H](CO)C(=O)N[C@@H](Cc1ccccc1)C(=O)N[C@@H](CCC(N)=O)C(=O)N[C@@H](CCCNC(=N)N)C(=O)N[C@@H](C)C(=O)N[C@@H](CCCCN)C(=O)N[C@@H](CO)C(=O)O)[C@@H](C)O` (H-SFRN[dM]VGTGMKKTSFQRAKS-OH) was run?
Its Activity is “inactive”.

Which results are given for `CSCC[C@H](NC(=O)CNC(=O)[C@@H](NC(=O)CNC(=O)[C@@H](NC(=O)[C@H](NC(=O)[C@H](CC(N)=O)NC(=O)[C@H](CCCNC(=N)N)NC(=O)[C@H](Cc1ccccc1)NC(=O)[C@@H](N)CO)C(C)C)C(C)C)[C@@H](C)O)C(=O)N[C@@H](CCCCN)C(=O)N[C@@H](CCCCN)C(=O)N[C@H](C(=O)N[C@@H](CO)C(=O)N[C@@H](Cc1ccccc1)C(=O)N[C@@H](CCC(N)=O)C(=O)N[C@@H](CCCNC(=N)N)C(=O)N[C@@H](C)C(=O)N[C@@H](CCCCN)C(=O)N[C@@H](CO)C(=O)O)[C@@H](C)O` (H-SFRN[dV]VGTGMKKTSFQRAKS-OH)?
Activity [4]: Active; Activity [5]: Active; Activity [6]: Active; Activity [3]: inactive

How did the Activity [3] turn out when `CSCC[C@H](NC(=O)CNC(=O)[C@@H](NC(=O)CNC(=O)[C@@H](NC(=O)[C@@H](CSCc1ccccc1)NC(=O)[C@H](CC(N)=O)NC(=O)[C@H](CCCNC(=N)N)NC(=O)[C@H](Cc1ccccc1)NC(=O)[C@@H](N)CO)C(C)C)[C@@H](C)O)C(=O)N[C@@H](CCCCN)C(=O)N[C@@H](CCCCN)C(=O)N[C@H](C(=O)N[C@@H](CO)C(=O)N[C@@H](Cc1ccccc1)C(=O)N[C@@H](CCC(N)=O)C(=O)N[C@@H](CCCNC(=N)N)C(=O)N[C@@H](C)C(=O)N[C@@H](CCCCN)C(=O)N[C@@H](CO)C(=O)O)[C@@H](C)O` (H-SFRN[dC](Bn)VGTGMKKTSFQRAKS-OH) was run?
Its Activity is “inactive”.

Which Activity [3] does the source give for `CSCC[C@H](NC(=O)CNC(=O)[C@@H](NC(=O)CNC(=O)[C@@H](NC(=O)[C@@H](Cc1ccccc1)NC(=O)[C@H](CC(N)=O)NC(=O)[C@H](CCCNC(=N)N)NC(=O)[C@H](Cc1ccccc1)NC(=O)[C@@H](N)CO)C(C)C)[C@@H](C)O)C(=O)N[C@@H](CCCCN)C(=O)N[C@@H](CCCCN)C(=O)N[C@H](C(=O)N[C@@H](CO)C(=O)N[C@@H](Cc1ccccc1)C(=O)N[C@@H](CCC(N)=O)C(=O)N[C@@H](CCCNC(=N)N)C(=O)N[C@@H](C)C(=O)N[C@@H](CCCCN)C(=O)N[C@@H](CO)C(=O)O)[C@@H](C)O` (H-SFRN[dF]VGTGMKKTSFQRAKS-OH) here?
The Activity was “inactive”.

Which Activity [3] does the source give for `CSCC[C@H](NC(=O)CNC(=O)[C@@H](NC(=O)CNC(=O)[C@@H](NC(=O)[C@@H](Cc1c[nH]c2ccccc12)NC(=O)[C@H](CC(N)=O)NC(=O)[C@H](CCCNC(=N)N)NC(=O)[C@H](Cc1ccccc1)NC(=O)[C@@H](N)CO)C(C)C)[C@@H](C)O)C(=O)N[C@@H](CCCCN)C(=O)N[C@@H](CCCCN)C(=O)N[C@H](C(=O)N[C@@H](CO)C(=O)N[C@@H](Cc1ccccc1)C(=O)N[C@@H](CCC(N)=O)C(=O)N[C@@H](CCCNC(=N)N)C(=O)N[C@@H](C)C(=O)N[C@@H](CCCCN)C(=O)N[C@@H](CO)C(=O)O)[C@@H](C)O` (H-SFRN[dW]VGTGMKKTSFQRAKS-OH) here?
Its Activity is “inactive”.

How did the Activity [3] turn out when `CSCC[C@H](NC(=O)CNC(=O)[C@@H](NC(=O)CNC(=O)[C@@H](NC(=O)[C@@H](CSCNC(C)=O)NC(=O)[C@H](CC(N)=O)NC(=O)[C@H](CCCNC(=N)N)NC(=O)[C@H](Cc1ccccc1)NC(=O)[C@@H](N)CO)C(C)C)[C@@H](C)O)C(=O)N[C@@H](CCCCN)C(=O)N[C@@H](CCCCN)C(=O)N[C@H](C(=O)N[C@@H](CO)C(=O)N[C@@H](Cc1ccccc1)C(=O)N[C@@H](CCC(N)=O)C(=O)N[C@@H](CCCNC(=N)N)C(=O)N[C@@H](C)C(=O)N[C@@H](CCCCN)C(=O)N[C@@H](CO)C(=O)O)[C@@H](C)O` (H-SFRN[dC](Acm)VGTGMKKTSFQRAKS-OH) was run?
Its Activity is “inactive”.

“H-SFRNGVGTGMKKTSFQRAKS-OH [NEUROPEPTIDE S]” was tested. Which Activity [7] did it give?
The Activity was “Active”.

And the Activity [8]?
Its Activity is “Active”.

And the Activity [9]?
Its Activity is “Active”.

What about the EC50 [2] of the same compound?
The EC50 was 2.24 nM.
